# Laboratory results published in PubChem BioAssay.
# Activity calls are given as the source filed them.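 Rule for the calls, unless noted: active = growth inhibition above 25% in both replicates, a cutoff set 3 SD above the mean; inconclusive = above 25% in only one replicate; inactive = the rest.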
# Assay: OD615 S. cerevisiae growth inhibition, permissive medium, pilot counter-assay, permissive growth control for S. cerevisiae lifespan shortening project (AID 705)
# Settings: OD615, 24 h, at 10 µM, stronger effect = higher value
# Outline: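 System: S. cerevisiae with engineered DeaD lifespan system. Medium: SC raffinose/galactose permissive medium. Doses: single compound dose of 10 µM, 0.25% DMSO final. Schedule: 24 h exposure, 30 °C. Measured by: OD615 turbidity read. Read-out: growth inhibition.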
row,Compound,growth inhibition
1,CCCCS(=O)(=O)/C=C\C=C/S(=O)(=O)CCCC,14.9% (inactive)
2,O=C1C(C=NCc2cccnc2)=C(O)c2ccccc21,-6.25% (inactive)
3,O=C(Nc1ccccc1)C1CC(=O)N(C2CCCCC2)C1 (stereo not drawn),-8.56% (inactive)
4,CC(=O)NC(CCS(C)(=O)=O)C(=O)Nc1cc(Cl)ccc1Cl (stereo not drawn),-14.6% (inactive)
5,Cc1csc(NC(=O)C(CC(C)C)NS(=O)(=O)c2ccc3c(c2)oc(=O)n3C)n1 (stereo not drawn),2.94% (inactive)
6,CCOC(=O)N1CCN(c2c(N3CCOCC3)c(=O)c2=O)CC1,1.49% (inactive)
7,CC(=NCCc1ccccc1)C1=C(O)COC1=O,4.12% (inactive)
8,CCOC(=O)C1=C(C)NC(=O)NC1c1ccc(C)o1 (stereo not drawn),8.61% (inactive)
9,Nc1c(C(=O)CCC(=O)O)oc2ccc(Cl)cc12,5.78% (inactive)
10,CCOc1ccc(-c2nnc3ccc(SCC(=O)N4CCCCC4)nn23)cc1,-0.225% (inactive)
11,O=C(CC1SC(=Nc2ccccc2)N(CCCCO)C1=O)NCc1ccccc1 (stereo not drawn),-5.1% (inactive)
12,COc1ccc(C)cc1NC(=O)c1cnc2scc(C)n2c1=O,9.45% (inactive)
13,COc1ccc(OCc2nnc3n2N=C(c2ccc(OC)cc2)CS3)cc1,7.92% (inactive)
14,O=C(Nc1nnc(-c2ccc(F)cc2)o1)c1ccco1,-6.49% (inactive)
15,CC(=O)Nc1c2c(nn1-c1cccc(Cl)c1)CS(=O)C2 (stereo not drawn),3.89% (inactive)
16,Cc1cc(NCc2ccco2)nc2cc(O)ccc12,-11.9% (inactive)
17,Cc1nnc(NC(=O)CSc2nnc(CNC(=O)c3ccccc3)n2-c2ccccc2)s1,-5% (inactive)
18,COc1ccc(N2Cc3cccc(C(=O)N4CCN(C(=O)c5ccco5)CC4)c3C2=O)cc1,3.88% (inactive)
19,O=C(Nc1nc(-c2cccs2)cs1)c1ccc(S(=O)(=O)N2CCCCC2)cc1,0.945% (inactive)
20,CN1CCN(C(=O)C2CCC(CNS(=O)(=O)c3cccc4cccnc34)CC2)CC1 (stereo not drawn),4.4% (inactive)

row,Compound,growth inhibition
1,CCOc1ccc(CC(=O)Nc2c(C(N)=O)oc3ccc(Br)cc23)cc1OCC,-12% (inactive)
2,CCC(C)(C(=O)NC1CCCCC1)N(Cc1ccco1)C(=O)CNC(=O)c1ccccc1 (stereo not drawn),-14.3% (inactive)
3,COC(=O)c1nc2cc(C)ccn2c1F,0.67% (inactive)
4,CN(CC(=O)N1CCCCCC1)S(=O)(=O)c1cccc2cccnc12,-6.24% (inactive)
5,CN(C)c1nc(Oc2ccc(/C=N/O)cc2)nc(N(C)C)n1,-9.5% (inactive)
6,COc1ccc(Br)cc1S(=O)(=O)N1CCN=C1C,-0.525% (inactive)
7,COc1ccc(COC(=O)C2=C(C)NC(=O)NC2c2ccc(O)c(OC)c2)cc1 (stereo not drawn),-12% (inactive)
8,COc1ccc(-c2nc(Cn3c(SCc4cccc(F)c4)nc4ccncc43)c(C)o2)cc1OC,4.55% (inactive)
9,COc1ccc(-c2nnc(COc3ccc4ccccc4c3)o2)cc1OC,-7.47% (inactive)
10,O=C(Cn1ncc2c1-c1ccccc1OC2)Nc1ccc(S(=O)(=O)N2CCCCC2)cc1,0.515% (inactive)
11,CCNS(=O)(=O)c1ccc(NC(=O)c2cccnc2)cc1,1.24% (inactive)
12,CCCCCCSc1nc2c(c(=O)[nH]c(=O)n2C)n1C,-0.55% (inactive)
13,CCOC(=O)C1=C(C)Nc2nc(C)nn2C1c1ccc(C)cc1 (stereo not drawn),-0.5% (inactive)
14,COc1cc(C)c(S(=O)(=O)NCc2ccc3c(c2)OCO3)cc1C,-2.38% (inactive)
15,O=C(Oc1ccnc2cc(Cl)ccc12)N1CCOCC1,-4.51% (inactive)
16,CCC(Sc1nccn1C)C(=O)Nc1nnc(C)s1 (stereo not drawn),-21.2% (inactive)
17,c1ccc(Oc2nc(Oc3ccccc3)nc(N3CCOCC3)n2)cc1,-3.76% (inactive)
18,O=C(Nc1ccc(Oc2ccccc2)cc1)c1cnc2n(c1=O)CCS2,-16.5% (inactive)
19,Nc1c(C(=O)NCc2ccccc2)nnn1Cc1ccc(F)cc1,-1.67% (inactive)

# Assay: Restrictive medium S. cerevisiae growth inhibition, OD615, pilot screen of yeast lifespan reduction project, restrictive growth control (AID 706;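 active = growth inhibition above a set limit, 3 SD over mean compound inhibition, in both replicates, cut at about 43% in these data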;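 note: modified DeaD lifespan yeast strain shifted to restrictive glucose medium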)
# Settings: OD615, 48 h, at 10 µM, stronger effect = higher value
# Outline: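 Assay system – genetically modified Saccharomyces cerevisiae, DeaD replicative lifespan assay strain · Medium – CSMM-D glucose medium · Doses – 10 µM compound, 0.25% DMSO · Times – 4 h pre-incubation, 48 h exposure at 30 °C · Signal – optical density at 615 nm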
row,Compound,growth inhibition
1,CCCCS(=O)(=O)/C=C\C=C/S(=O)(=O)CCCC,60% (active)
2,O=C1C(C=NCc2cccnc2)=C(O)c2ccccc21,-0.095% (inactive)
3,O=C(Nc1ccccc1)C1CC(=O)N(C2CCCCC2)C1 (stereo not drawn),7.07% (inactive)
4,CC(=O)NC(CCS(C)(=O)=O)C(=O)Nc1cc(Cl)ccc1Cl (stereo not drawn),-17.2% (inactive)
5,Cc1csc(NC(=O)C(CC(C)C)NS(=O)(=O)c2ccc3c(c2)oc(=O)n3C)n1 (stereo not drawn),-3.39% (inactive)
6,CCOC(=O)N1CCN(c2c(N3CCOCC3)c(=O)c2=O)CC1,-13.2% (inactive)
7,CC(=NCCc1ccccc1)C1=C(O)COC1=O,-6.99% (inactive)
8,CCOC(=O)C1=C(C)NC(=O)NC1c1ccc(C)o1 (stereo not drawn),7.96% (inactive)
9,Nc1c(C(=O)CCC(=O)O)oc2ccc(Cl)cc12,-0.24% (inactive)
10,CCOc1ccc(-c2nnc3ccc(SCC(=O)N4CCCCC4)nn23)cc1,9.67% (inactive)
11,O=C(CC1SC(=Nc2ccccc2)N(CCCCO)C1=O)NCc1ccccc1 (stereo not drawn),-5.89% (inactive)
12,COc1ccc(C)cc1NC(=O)c1cnc2scc(C)n2c1=O,-0.68% (inactive)
13,COc1ccc(OCc2nnc3n2N=C(c2ccc(OC)cc2)CS3)cc1,57.4% (active)
14,O=C(Nc1nnc(-c2ccc(F)cc2)o1)c1ccco1,-4.85% (inactive)
15,CC(=O)Nc1c2c(nn1-c1cccc(Cl)c1)CS(=O)C2 (stereo not drawn),-5.49% (inactive)
16,Cc1cc(NCc2ccco2)nc2cc(O)ccc12,-28.8% (inactive)
17,Cc1nnc(NC(=O)CSc2nnc(CNC(=O)c3ccccc3)n2-c2ccccc2)s1,-0.57% (inactive)
18,COc1ccc(N2Cc3cccc(C(=O)N4CCN(C(=O)c5ccco5)CC4)c3C2=O)cc1,11.3% (inactive)
19,O=C(Nc1nc(-c2cccs2)cs1)c1ccc(S(=O)(=O)N2CCCCC2)cc1,-2.17% (inactive)
20,CN1CCN(C(=O)C2CCC(CNS(=O)(=O)c3cccc4cccnc34)CC2)CC1 (stereo not drawn),2.39% (inactive)

row,Compound,growth inhibition
1,CCOc1ccc(CC(=O)Nc2c(C(N)=O)oc3ccc(Br)cc23)cc1OCC,-15.8% (inactive)
2,CCC(C)(C(=O)NC1CCCCC1)N(Cc1ccco1)C(=O)CNC(=O)c1ccccc1 (stereo not drawn),-12.2% (inactive)
3,COC(=O)c1nc2cc(C)ccn2c1F,0.595% (inactive)
4,CN(CC(=O)N1CCCCCC1)S(=O)(=O)c1cccc2cccnc12,-27% (inactive)
5,CN(C)c1nc(Oc2ccc(/C=N/O)cc2)nc(N(C)C)n1,4.05% (inactive)
6,COc1ccc(Br)cc1S(=O)(=O)N1CCN=C1C,-18.3% (inactive)
7,COc1ccc(COC(=O)C2=C(C)NC(=O)NC2c2ccc(O)c(OC)c2)cc1 (stereo not drawn),-17.8% (inactive)
8,COc1ccc(-c2nc(Cn3c(SCc4cccc(F)c4)nc4ccncc43)c(C)o2)cc1OC,30.2% (inactive)
9,COc1ccc(-c2nnc(COc3ccc4ccccc4c3)o2)cc1OC,-22.7% (inactive)
10,O=C(Cn1ncc2c1-c1ccccc1OC2)Nc1ccc(S(=O)(=O)N2CCCCC2)cc1,-5.21% (inactive)
11,CCNS(=O)(=O)c1ccc(NC(=O)c2cccnc2)cc1,8.7% (inactive)
12,CCCCCCSc1nc2c(c(=O)[nH]c(=O)n2C)n1C,22.7% (inactive)
13,CCOC(=O)C1=C(C)Nc2nc(C)nn2C1c1ccc(C)cc1 (stereo not drawn),7.16% (inactive)
14,COc1cc(C)c(S(=O)(=O)NCc2ccc3c(c2)OCO3)cc1C,3% (inactive)
15,O=C(Oc1ccnc2cc(Cl)ccc12)N1CCOCC1,5.71% (inactive)
16,CCC(Sc1nccn1C)C(=O)Nc1nnc(C)s1 (stereo not drawn),2.97% (inactive)
17,c1ccc(Oc2nc(Oc3ccccc3)nc(N3CCOCC3)n2)cc1,-9.93% (inactive)
18,O=C(Nc1ccc(Oc2ccccc2)cc1)c1cnc2n(c1=O)CCS2,-12.6% (inactive)
19,Nc1c(C(=O)NCc2ccccc2)nnn1Cc1ccc(F)cc1,-11.5% (inactive)
